Assay results published in ChEMBL document CHEMBL1156877, “Discovery of 6-benzyloxyquinolines as c-Met selective kinase inhibitors” (Bioorg Med Chem Lett, 2010).
Values belong to the molecule of their own block, whether it stands above or below them.

Key:
[1] = molecular target: Hepatocyte growth factor receptor (Homo sapiens, UniProt P08581); assay: Inhibition of recombinant c-Met by TR-FRET assay
[2] = molecular target: Proto-oncogene tyrosine-protein kinase Src (Homo sapiens, UniProt P12931); assay: Inhibition of recombinant Src by TR-FRET assay
Chain of Proto-oncogene tyrosine-protein kinase Src (P12931 2-536 limits assumed): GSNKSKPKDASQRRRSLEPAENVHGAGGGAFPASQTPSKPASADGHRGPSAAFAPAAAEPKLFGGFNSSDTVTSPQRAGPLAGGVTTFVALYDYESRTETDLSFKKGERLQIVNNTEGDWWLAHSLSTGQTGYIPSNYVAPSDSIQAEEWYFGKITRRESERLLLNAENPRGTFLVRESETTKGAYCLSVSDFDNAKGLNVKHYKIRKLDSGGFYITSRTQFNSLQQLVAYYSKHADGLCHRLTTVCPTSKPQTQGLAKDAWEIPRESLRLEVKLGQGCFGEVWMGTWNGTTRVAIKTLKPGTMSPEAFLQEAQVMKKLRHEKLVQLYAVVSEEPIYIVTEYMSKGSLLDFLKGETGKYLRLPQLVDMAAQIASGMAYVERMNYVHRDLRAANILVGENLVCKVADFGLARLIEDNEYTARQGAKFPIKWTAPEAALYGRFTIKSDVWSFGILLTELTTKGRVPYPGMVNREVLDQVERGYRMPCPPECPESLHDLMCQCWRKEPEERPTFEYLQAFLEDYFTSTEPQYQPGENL
Outline: (§1)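 Recombinant tyrosine kinase incubated with test compound and substrate peptide/ATP for 90 min at 30 °C; enzyme amount, ATP level, substrate and cation vary by kinase. Reaction stopped, then TR-FRET reagent with europium-labelled anti-phospho-substrate antibody added for 5 min at room temperature; substrate phosphorylation read as time-resolved fluorescence.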

[3] = molecular target: Vascular endothelial growth factor receptor 2 (Homo sapiens, UniProt P35968); assay: Inhibition of recombinant KDR by TR-FRET assay; outline: as §1
Chain of Vascular endothelial growth factor receptor 2 (P35968 whole entry): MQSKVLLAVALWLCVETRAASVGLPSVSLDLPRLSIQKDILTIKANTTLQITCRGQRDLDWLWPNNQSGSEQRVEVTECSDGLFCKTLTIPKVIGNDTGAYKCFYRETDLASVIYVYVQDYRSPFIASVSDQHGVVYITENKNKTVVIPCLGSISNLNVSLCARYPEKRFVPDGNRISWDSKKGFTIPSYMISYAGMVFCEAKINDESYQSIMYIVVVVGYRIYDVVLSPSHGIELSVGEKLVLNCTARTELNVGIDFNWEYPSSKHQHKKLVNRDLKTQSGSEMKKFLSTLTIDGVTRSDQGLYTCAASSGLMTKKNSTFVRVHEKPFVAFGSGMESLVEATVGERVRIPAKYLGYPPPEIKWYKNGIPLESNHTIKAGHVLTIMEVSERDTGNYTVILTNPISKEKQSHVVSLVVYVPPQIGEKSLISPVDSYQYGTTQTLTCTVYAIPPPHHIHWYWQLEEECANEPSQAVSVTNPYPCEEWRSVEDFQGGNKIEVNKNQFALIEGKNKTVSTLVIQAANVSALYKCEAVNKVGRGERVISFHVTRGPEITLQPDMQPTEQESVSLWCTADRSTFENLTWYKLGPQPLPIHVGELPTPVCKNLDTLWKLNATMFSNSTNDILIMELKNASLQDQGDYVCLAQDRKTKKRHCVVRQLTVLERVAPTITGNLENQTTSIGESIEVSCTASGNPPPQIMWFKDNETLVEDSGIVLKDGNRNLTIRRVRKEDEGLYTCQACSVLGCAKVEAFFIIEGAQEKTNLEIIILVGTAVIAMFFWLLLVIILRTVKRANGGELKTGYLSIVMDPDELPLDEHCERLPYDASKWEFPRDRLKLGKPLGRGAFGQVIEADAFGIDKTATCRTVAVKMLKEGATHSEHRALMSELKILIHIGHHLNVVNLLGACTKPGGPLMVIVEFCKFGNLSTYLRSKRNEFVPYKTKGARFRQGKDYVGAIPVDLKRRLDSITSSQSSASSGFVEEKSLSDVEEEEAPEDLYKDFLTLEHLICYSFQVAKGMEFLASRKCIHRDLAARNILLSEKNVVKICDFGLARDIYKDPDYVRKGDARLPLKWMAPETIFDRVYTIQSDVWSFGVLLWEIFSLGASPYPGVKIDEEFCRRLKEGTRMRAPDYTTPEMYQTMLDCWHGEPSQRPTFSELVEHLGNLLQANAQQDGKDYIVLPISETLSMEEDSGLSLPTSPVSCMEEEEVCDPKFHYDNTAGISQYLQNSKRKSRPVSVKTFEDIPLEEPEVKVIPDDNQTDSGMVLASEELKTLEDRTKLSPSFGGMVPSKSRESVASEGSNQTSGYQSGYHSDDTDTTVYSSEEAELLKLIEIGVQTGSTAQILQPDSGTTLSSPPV

[4] = molecular target: T1, Protein kinase C beta type (Homo sapiens, UniProt P05771); assay: Inhibition of recombinant PKCbeta2 by IMAP assay
T1 sequence (P05771 whole entry): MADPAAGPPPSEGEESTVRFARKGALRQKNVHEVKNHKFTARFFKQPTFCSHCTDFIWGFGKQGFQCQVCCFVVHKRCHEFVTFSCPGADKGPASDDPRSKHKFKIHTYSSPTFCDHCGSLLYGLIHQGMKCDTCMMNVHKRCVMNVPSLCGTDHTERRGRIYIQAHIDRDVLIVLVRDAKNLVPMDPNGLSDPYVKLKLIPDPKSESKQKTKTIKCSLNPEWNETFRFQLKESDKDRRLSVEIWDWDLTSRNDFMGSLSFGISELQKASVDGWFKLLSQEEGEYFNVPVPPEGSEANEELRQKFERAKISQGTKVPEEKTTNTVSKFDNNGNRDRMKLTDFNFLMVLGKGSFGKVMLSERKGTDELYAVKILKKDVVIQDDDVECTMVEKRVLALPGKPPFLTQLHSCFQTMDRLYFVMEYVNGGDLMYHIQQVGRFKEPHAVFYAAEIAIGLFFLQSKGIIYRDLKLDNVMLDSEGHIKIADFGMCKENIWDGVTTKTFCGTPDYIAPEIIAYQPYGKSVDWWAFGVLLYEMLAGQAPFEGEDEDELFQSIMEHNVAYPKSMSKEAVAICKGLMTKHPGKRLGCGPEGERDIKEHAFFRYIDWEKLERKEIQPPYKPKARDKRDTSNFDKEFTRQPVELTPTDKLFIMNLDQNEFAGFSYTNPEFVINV
Outline: (§2)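 Recombinant enzyme mixed with test compound and substrate peptide/ATP solution, incubated 90 min at 30 °C; enzyme quantity, ATP, substrate and cation set per kinase. IMAP reagent then added for 5 min at room temperature, and peptide phosphorylation quantified by fluorescence polarization.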

[5] = molecular target: Tyrosine-protein kinase Lck (Homo sapiens, UniProt P06239); assay: Inhibition of recombinant LCK by TR-FRET assay
Chain of Tyrosine-protein kinase Lck (P06239 whole entry): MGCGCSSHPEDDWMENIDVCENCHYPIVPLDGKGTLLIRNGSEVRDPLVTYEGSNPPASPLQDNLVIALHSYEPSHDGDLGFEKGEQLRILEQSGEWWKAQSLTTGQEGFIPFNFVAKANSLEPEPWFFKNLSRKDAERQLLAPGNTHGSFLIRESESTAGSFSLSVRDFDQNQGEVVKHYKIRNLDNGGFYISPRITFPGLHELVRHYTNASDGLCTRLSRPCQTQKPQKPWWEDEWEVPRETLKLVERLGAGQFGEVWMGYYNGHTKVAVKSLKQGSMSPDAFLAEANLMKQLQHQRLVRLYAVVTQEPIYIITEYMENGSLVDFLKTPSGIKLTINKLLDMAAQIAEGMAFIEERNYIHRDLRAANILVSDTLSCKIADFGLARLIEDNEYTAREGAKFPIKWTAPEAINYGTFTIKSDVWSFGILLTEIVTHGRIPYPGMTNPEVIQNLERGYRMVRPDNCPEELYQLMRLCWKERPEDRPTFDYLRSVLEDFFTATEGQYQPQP

[6] = molecular target: Tyrosine-protein kinase ABL1 (Homo sapiens, UniProt P00519); assay: Inhibition of recombinant Abl by TR-FRET assay; outline: as §1
[7] = molecular target: Insulin-like growth factor 1 receptor (Homo sapiens, UniProt P08069); assay: Inhibition of recombinant IGF1R by TR-FRET assay; outline: as §1
[8] = Inhibition of recombinant PDGFR by TR-FRET assay; outline: as §1
[9] = molecular target: Fibroblast growth factor receptor 2 (Homo sapiens, UniProt P21802); assay: Inhibition of recombinant FGFR2 by TR-FRET assay; outline: as §1
[10] = molecular target: Ephrin type-A receptor 2 (Homo sapiens, UniProt P29317); assay: Inhibition of recombinant EphA2 by TR-FRET assay; outline: as §1
[11] = molecular target: T2, Receptor-type tyrosine-protein kinase FLT3 (Homo sapiens, UniProt P36888); assay: Inhibition of recombinant Flt3 by TR-FRET assay; outline: as §1
T2 sequence (P36888 whole entry): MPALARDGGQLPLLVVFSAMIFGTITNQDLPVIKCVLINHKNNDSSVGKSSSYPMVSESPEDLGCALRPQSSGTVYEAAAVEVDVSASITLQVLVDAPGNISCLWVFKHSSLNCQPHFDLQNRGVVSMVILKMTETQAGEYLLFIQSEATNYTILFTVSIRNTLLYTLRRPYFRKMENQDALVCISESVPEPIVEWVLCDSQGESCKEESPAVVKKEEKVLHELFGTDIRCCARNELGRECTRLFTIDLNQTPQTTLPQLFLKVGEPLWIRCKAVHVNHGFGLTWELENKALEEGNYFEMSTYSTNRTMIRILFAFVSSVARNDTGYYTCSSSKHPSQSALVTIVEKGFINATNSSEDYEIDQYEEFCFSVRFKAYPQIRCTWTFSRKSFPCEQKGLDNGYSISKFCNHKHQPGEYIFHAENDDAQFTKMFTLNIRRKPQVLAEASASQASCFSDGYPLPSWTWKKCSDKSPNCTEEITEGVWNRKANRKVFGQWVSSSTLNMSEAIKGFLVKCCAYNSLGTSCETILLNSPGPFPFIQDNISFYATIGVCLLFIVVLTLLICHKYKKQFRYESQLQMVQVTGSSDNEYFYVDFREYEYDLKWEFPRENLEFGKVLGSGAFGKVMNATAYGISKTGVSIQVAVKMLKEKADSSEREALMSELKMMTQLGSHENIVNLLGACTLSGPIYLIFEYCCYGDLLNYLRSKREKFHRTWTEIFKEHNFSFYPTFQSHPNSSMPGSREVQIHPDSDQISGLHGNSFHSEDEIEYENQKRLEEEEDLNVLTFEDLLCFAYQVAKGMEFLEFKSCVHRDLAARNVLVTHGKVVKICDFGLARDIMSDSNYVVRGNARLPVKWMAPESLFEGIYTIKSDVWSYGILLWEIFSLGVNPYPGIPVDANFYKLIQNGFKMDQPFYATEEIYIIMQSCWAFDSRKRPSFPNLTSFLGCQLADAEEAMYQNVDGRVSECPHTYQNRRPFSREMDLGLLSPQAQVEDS

[12] = molecular target: Tyrosine-protein kinase Fyn (Homo sapiens, UniProt P06241); assay: Inhibition of recombinant Fyn by TR-FRET assay; outline: as §1
Chain of Tyrosine-protein kinase Fyn (P06241 whole entry): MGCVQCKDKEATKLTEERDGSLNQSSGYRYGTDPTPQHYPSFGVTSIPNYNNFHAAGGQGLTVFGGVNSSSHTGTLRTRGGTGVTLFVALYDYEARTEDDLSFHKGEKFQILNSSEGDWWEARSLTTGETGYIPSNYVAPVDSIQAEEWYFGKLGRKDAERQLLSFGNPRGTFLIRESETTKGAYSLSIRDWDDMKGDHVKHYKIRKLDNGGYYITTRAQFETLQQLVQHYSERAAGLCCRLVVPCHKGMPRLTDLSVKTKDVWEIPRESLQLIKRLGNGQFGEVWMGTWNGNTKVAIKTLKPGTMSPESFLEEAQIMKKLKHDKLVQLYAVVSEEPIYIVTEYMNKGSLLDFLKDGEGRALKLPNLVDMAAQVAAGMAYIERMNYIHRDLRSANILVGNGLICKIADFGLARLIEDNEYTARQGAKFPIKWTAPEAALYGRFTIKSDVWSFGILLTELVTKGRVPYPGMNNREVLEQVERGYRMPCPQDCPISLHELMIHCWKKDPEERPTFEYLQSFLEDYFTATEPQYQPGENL

[13] = molecular target: Mast/stem cell growth factor receptor Kit (Homo sapiens, UniProt P10721); assay: Inhibition of recombinant Kit by TR-FRET assay; outline: as §1
[14] = molecular target: T3, Aurora kinase A (Homo sapiens, UniProt O14965); assay: Inhibition of recombinant Aurora A by IMAP assay; outline: as §2
T3 sequence (O14965 whole entry): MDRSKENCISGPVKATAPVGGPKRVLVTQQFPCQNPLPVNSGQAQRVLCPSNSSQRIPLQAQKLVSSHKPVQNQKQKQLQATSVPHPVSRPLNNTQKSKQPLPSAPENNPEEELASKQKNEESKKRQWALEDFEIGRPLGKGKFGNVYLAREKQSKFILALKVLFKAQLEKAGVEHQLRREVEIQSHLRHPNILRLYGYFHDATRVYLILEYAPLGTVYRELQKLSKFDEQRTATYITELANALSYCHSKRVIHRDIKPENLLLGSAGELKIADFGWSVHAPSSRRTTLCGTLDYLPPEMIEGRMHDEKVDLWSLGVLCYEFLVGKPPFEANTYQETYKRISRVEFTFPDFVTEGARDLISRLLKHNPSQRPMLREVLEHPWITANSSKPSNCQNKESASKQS

[15] = molecular target: Leukocyte tyrosine kinase receptor (Homo sapiens, UniProt P29376); assay: Inhibition of recombinant LTK by TR-FRET assay; outline: as §1
[16] = molecular target: Cyclin-dependent kinase 1 (Homo sapiens, UniProt P06493); assay: Inhibition of recombinant CDK1 by IMAP assay; outline: as §2
[17] = molecular target: Tyrosine-protein kinase Yes (Homo sapiens, UniProt P07947); assay: Inhibition of recombinant YES by TR-FRET assay; outline: as §1
[18] = molecular target: Macrophage-stimulating protein receptor (Homo sapiens, UniProt Q04912); assay: Inhibition of recombinant RON by TR-FRET assay; outline: as §1
[19] = molecular target: Cyclin-dependent kinase 2 (Homo sapiens, UniProt P24941); assay: Inhibition of recombinant CDK2 by IMAP assay; outline: as §2
[20] = molecular target: T4, Tyrosine-protein kinase receptor UFO (Homo sapiens, UniProt P30530); assay: Inhibition of recombinant AXL by TR-FRET assay; outline: as §1
T4 sequence (P30530 whole entry): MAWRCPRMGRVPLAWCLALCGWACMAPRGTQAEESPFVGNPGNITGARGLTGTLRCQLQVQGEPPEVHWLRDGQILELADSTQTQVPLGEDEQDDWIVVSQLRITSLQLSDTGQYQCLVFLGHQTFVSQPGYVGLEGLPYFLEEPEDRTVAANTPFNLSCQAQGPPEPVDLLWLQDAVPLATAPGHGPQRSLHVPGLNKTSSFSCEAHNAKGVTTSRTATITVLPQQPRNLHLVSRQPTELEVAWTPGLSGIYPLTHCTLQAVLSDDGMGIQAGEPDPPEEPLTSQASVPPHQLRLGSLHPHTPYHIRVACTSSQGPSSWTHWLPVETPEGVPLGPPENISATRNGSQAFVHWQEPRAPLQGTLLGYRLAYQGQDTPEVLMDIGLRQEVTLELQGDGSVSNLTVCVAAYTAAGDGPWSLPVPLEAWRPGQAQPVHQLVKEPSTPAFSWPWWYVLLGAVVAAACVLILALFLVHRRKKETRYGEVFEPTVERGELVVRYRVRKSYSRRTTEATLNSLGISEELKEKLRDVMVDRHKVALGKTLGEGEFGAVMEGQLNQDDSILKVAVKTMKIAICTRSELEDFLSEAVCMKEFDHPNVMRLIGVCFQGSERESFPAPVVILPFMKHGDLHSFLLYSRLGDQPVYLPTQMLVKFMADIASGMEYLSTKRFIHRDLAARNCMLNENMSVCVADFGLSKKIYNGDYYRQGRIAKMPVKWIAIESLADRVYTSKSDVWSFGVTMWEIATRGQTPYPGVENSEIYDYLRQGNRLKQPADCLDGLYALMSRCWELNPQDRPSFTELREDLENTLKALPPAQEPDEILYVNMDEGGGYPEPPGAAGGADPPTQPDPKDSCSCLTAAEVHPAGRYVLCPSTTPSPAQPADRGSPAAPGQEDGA

[21] = molecular target: RAC-alpha serine/threonine-protein kinase (Homo sapiens, UniProt P31749); assay: Inhibition of recombinant AKT1 by IMAP assay; outline: as §2
[22] = molecular target: Protein-tyrosine kinase 6 (Homo sapiens, UniProt Q13882); assay: Inhibition of recombinant BRK by TR-FRET assay; outline: as §1
[23] = Inhibition of recombinant PKA by IMAP assay; outline: as §2
[24] = molecular target: T1, Protein kinase C beta type; assay: Inhibition of recombinant PKCbeta1 by IMAP assay; outline: as §2
[25] = Solubility in fasted state simulated intestinal fluid; assay type: physicochemical
[26] = molecular target: Insulin receptor (Homo sapiens, UniProt P06213); assay: Inhibition of recombinant InsR by TR-FRET assay
[27] = molecular target: Protein kinase C alpha type (Homo sapiens, UniProt P17252); assay: Inhibition of recombinant PKCalpha by IMAP assay; outline: as §2
[28] = system: MKN-45; assay: Cytotoxicity against human MKN45 cells after 96 hrs by WST8 assay; assay type: functional, cell-based; conditions: MKN-45, 96 h
Outline: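 Tumour cells exposed to a range of compound concentrations for 96 h; cytotoxicity read with WST-8 cell counting kit.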

Chain of Hepatocyte growth factor receptor (P08581 whole entry): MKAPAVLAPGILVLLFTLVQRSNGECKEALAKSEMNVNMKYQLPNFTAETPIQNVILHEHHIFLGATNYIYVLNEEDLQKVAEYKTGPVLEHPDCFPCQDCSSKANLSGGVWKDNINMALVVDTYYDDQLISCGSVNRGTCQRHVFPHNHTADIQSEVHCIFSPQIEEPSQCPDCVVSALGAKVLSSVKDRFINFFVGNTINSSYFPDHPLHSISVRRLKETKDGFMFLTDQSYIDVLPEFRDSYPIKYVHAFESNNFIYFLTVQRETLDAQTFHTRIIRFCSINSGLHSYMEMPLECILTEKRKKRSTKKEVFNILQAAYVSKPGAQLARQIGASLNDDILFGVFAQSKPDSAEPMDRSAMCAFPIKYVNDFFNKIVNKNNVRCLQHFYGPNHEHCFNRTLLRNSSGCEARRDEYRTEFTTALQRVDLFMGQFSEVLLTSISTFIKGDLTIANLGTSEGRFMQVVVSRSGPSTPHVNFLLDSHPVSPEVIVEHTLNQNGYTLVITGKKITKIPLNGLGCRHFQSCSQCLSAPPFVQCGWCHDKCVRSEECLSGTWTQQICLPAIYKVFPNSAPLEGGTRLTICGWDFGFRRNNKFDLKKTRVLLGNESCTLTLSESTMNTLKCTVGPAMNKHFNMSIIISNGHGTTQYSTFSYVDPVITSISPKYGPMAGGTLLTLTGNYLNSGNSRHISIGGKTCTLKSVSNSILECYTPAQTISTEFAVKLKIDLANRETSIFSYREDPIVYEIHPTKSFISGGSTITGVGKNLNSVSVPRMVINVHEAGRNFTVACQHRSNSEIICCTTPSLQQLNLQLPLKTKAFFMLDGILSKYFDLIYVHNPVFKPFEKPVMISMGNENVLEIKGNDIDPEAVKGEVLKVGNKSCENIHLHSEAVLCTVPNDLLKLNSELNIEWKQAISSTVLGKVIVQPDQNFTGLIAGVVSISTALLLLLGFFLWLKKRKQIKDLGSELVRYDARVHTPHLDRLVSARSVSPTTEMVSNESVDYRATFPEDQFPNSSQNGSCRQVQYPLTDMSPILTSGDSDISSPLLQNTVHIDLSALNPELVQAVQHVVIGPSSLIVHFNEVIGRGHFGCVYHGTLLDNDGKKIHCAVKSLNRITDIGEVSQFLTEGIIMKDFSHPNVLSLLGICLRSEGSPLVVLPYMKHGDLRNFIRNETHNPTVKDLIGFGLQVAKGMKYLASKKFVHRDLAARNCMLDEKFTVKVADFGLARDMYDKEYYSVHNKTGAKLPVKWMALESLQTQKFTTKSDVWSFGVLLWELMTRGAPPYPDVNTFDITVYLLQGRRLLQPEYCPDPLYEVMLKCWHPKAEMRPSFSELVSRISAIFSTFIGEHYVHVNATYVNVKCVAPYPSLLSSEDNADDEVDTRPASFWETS

SMILES: C[C@@H](Oc1ccc2ncc(/C=C/C(N)=O)cc2c1)c1c(Cl)ccc(F)c1Cl
IC50 [4]: > 50 µM | IC50 [5]: 14 µM | solubility [25]: < 13 µg/mL | IC50 [6]: 10 µM | IC50 [7]: > 50 µM | IC50 [8]: > 50 µM | IC50 [9]: 6.9 µM | IC50 [10]: 4.4 µM | IC50 [11]: 32 µM | IC50 [26]: > 50 µM | IC50 [12]: 28 µM | IC50 [13]: > 50 µM | IC50 [14]: 6.4 µM | IC50 [15]: 18 µM | IC50 [16]: > 50 µM | IC50 [17]: 26 µM | IC50 [18]: 450 nM | IC50 [19]: > 50 µM | IC50 [3]: 11 µM | IC50 [20]: 0.57 µM | IC50 [27]: > 50 µM | IC50 [21]: > 50 µM | IC50 [22]: 32 µM | IC50 [23]: > 50 µM | IC50 [24]: > 50 µM

SMILES: CC(Oc1ccc2ncc(CCC(N)=O)cc2c1)c1c(Cl)ccc(F)c1Cl (racemic)
IC50 [1]: 205 nM | IC50 [28]: 4400 nM | IC50 [2]: > 50 µM | IC50 [3]: 50 µM

SMILES: CNC(=O)/C=C/c1cnc2ccc(OC(C)c3c(Cl)ccc(F)c3Cl)cc2c1 (racemic)
IC50 [28]: 240 nM | IC50 [2]: > 50 µM | IC50 [3]: > 50 µM

SMILES: CC(Oc1ccc2ncc(/C=C/C(=O)N(C)C)cc2c1)c1c(Cl)ccc(F)c1Cl (racemic)
IC50 [1]: 59 nM | IC50 [28]: 610 nM | IC50 [2]: > 50 µM | IC50 [3]: > 50 µM

Continued, in another order:

IC50 [1]: 1200 nM | IC50 [2]: 20 µM | IC50 [3]: > 50 µM
SMILES: C[C@H](Oc1ccc2ncccc2c1)c1c(Cl)ccc(F)c1Cl

IC50 [4]: > 50 µM | IC50 [5]: > 50 µM | IC50 [6]: > 50 µM | IC50 [1]: 130 nM | IC50 [7]: > 50 µM | IC50 [8]: > 50 µM | IC50 [9]: 24 µM | IC50 [10]: > 50 µM | IC50 [2]: 22 µM | IC50 [11]: 46 µM | IC50 [12]: > 50 µM | IC50 [13]: 41 µM | IC50 [14]: > 50 µM | IC50 [15]: > 50 µM | IC50 [16]: > 50 µM | IC50 [17]: > 50 µM | IC50 [18]: 3600 nM | IC50 [19]: > 50 µM | IC50 [3]: 23 µM | IC50 [20]: 14 µM | IC50 [21]: > 50 µM | IC50 [22]: > 50 µM | IC50 [23]: > 50 µM | IC50 [24]: > 50 µM
SMILES: C[C@@H](Oc1ccc2ncccc2c1)c1c(Cl)ccc(F)c1Cl

IC50 [1]: 453 nM | IC50 [2]: > 50 µM | IC50 [3]: 32 µM
SMILES: CC(Oc1ccc2ncccc2c1)c1c(Cl)ccc(F)c1Cl (racemic)

IC50 [2]: > 50 µM | IC50 [3]: 26 µM
SMILES: CC(Oc1ccc2ncc(/C=C/C(N)=O)cc2c1)c1c(Cl)ccc(F)c1Cl (racemic)
IC50 [28]: 350 nM

IC50 [1]: 368 nM | IC50 [2]: 46 µM | IC50 [3]: 33 µM
SMILES: CC(Oc1ccc2ncc(/C=C/CN)cc2c1)c1c(Cl)ccc(F)c1Cl (racemic)
IC50 [28]: 4300 nM

IC50 [1]: 94 nM | IC50 [2]: > 50 µM | IC50 [3]: > 50 µM
SMILES: CC(Oc1ccc2ncc(/C=C/C(=O)O)cc2c1)c1c(Cl)ccc(F)c1Cl (racemic)
IC50 [28]: 10200 nM
